In ChEMBL document CHEMBL1148287, “Design of potent, selective, and orally bioavailable inhibitors of cysteine protease cathepsin k” (J Med Chem, 2004):
Values belong to the compound of their own block, whether it stands above or below them.

How the values were obtained:
Cathepsin K [1] = target: T1, Cathepsin K (Homo sapiens, UniProt P43235); assay: Concentration required to inhibit 50% of cysteine protease cathepsin K of human
T1 sequence (P43235 whole entry): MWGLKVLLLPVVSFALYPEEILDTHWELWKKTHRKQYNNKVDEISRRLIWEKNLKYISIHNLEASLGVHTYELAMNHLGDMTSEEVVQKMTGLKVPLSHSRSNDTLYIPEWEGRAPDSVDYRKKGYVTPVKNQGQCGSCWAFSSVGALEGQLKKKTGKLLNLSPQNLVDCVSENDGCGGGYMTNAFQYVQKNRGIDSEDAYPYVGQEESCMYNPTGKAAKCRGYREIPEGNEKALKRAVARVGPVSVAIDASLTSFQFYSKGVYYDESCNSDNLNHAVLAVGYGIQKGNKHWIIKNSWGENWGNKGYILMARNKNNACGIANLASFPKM
Summary of the method: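 Reactions were started by adding inhibitor plus substrate to enzyme. AMC fluorescence (ex 360/em 440) progress curves were followed over 2.3 h at varied inhibitor concentrations. IC50 was fitted as rate = Vmax/(1+[I]/IC50).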

[2] = Selectivity ratio between IC50 against Cathepsin S and IC50 against Cathepsin K
Summary of the method: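 Recombinant human cathepsin S was run with Cbz-Val-Val-Arg-AMC at 10 μM final (Km >100 μM); human cathepsin K used Cbz-Phe-Arg-AMC at 10 μM. Both were in pH 5.5 sodium acetate with 10 mM DTT, 120 mM NaCl and 10% DMSO at 30 °C, with AMC fluorescence progress curves over 2.3 h. The ratio was taken from the fitted IC50s.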

Cathepsin K [3] = target: T2, Cathepsin K (Rattus norvegicus, UniProt O35186); assay: Inhibition of cysteine protease cathepsin K of rat
T2 sequence (O35186 whole entry): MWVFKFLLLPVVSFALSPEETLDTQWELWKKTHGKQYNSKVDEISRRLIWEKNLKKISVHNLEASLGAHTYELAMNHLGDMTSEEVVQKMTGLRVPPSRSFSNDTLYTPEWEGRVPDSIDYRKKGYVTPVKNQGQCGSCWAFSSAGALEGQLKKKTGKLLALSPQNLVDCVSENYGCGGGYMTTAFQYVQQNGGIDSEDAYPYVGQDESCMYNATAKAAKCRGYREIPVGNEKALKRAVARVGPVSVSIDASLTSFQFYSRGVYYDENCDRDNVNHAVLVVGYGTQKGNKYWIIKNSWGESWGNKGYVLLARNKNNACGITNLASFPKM

[4] = target: Cathepsin (H and K) (Homo sapiens) (UniProt P09668+P43235); assay: Selectivity for Cathepsins H and K, ratio of IC50; format: protein assay
Chain of Cathepsin (H and K) (Homo sapiens) (P09668 whole entry, looked up, one chain of several): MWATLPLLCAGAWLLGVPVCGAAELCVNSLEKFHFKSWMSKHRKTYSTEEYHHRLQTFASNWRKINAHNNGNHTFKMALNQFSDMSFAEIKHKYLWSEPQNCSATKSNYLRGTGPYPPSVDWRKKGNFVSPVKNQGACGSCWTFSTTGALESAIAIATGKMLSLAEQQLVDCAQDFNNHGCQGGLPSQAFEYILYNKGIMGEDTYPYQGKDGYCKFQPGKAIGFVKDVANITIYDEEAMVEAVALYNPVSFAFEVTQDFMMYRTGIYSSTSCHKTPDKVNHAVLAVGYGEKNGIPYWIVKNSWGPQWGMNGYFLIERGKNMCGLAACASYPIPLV
Summary of the method: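 Human liver cathepsin H was run with L-Arg-β-naphthalamide at 50 μM final (Km 195 μM), read at ex 340/em 420. Human cathepsin K used Cbz-Phe-Arg-AMC at 10 μM, read at ex 360/em 440. Both were at pH 5.5 with DTT/NaCl and 10% DMSO at 30 °C, with 2.3 h progress curves. IC50s were fitted from rate vs [I] and ratioed.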

[5] = Selectivity as ratio between IC50 against Cathepsin L and IC50 against Cathepsin K
Summary of the method: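 Both assays used pH 5.5 acetate/DTT/NaCl, 10% DMSO, 30 °C and AMC fluorescence progress curves over 2.3 h. IC50s were fitted from rate vs [I] and taken as a ratio.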

Homo sapiens = species on record: Homo sapiens; assay: Selectivity as ratio between IC50 against Cathepsin V and IC50 against Cathepsin K
Summary of the method: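 Conditions were pH 5.5 acetate buffer with 10 mM DTT, 120 mM NaCl and 10% DMSO at 30 °C, with fluorescence progress curves over 2.3 h. The IC50 fits gave the ratio.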

[6] = Selectivity as ratio between IC50 against Cathepsin B and IC50 against Cathepsin K
Summary of the method: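 Human liver cathepsin B and recombinant human cathepsin K were each run with Cbz-Phe-Arg-AMC at 10 μM final (Km 400 and 70 μM). Both used pH 5.5 acetate/DTT/NaCl buffer, 10% DMSO, 30 °C and a 2.3 h fluorescence progress-curve read (ex 360/em 440). IC50s were fitted from rate vs [I], and the ratio of the two IC50s was taken.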

[7] = Half-life in rat; format: ADME, organism-based; details: in vivo
Summary of the method: (§1)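 Rats were dosed iv into the femoral vein at 5 mg/kg or orally at 10 mg/kg, from a solution in 15% solutol/citrate buffer/0.1% ascorbic acid, pH 3.5. Blood was drawn from a jugular cannula before dosing and at 0.03–24 h, then clotted to serum. Samples were acetonitrile-precipitated with internal standard and analysed by LC-MS/MS (MRM). Parameters came from noncompartmental analysis.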

[8] = Peak plasma concentration in rat; format: ADME, organism-based; summary of the method: as §1
[9] = Maximum time required to achieve Cmax was determined in rat; format: ADME, organism-based; details: in vivo; summary of the method: as §1
[10] = Percent instability was measured by Rat S9 liver […] metabolism assay, in vitro; format: ADME, Liver S9 fraction; details: read-out: Activity
Summary of the method: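 Rat S9 liver metabolism, read as % metabolized after 1 h incubation at 37 °C, run in duplicate.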

[11] = Bioavailability in rat; format: ADME, organism-based; details: in vivo; summary of the method: as §1
[12] = Area Under plasma concentration time curve in rat upon peroral administration; format: ADME, organism-based; details: po; summary of the method: as §1
[13] = Compound was tested for its cell permeability in the Madin-Darby canine kidney cell monolayer transport assay; format: ADME, Canis lupus familiaris; details: dog, MDCK; read-out: Activity
Rattus norvegicus = species on record: Rattus norvegicus; assay: Volume of distribution in steady state was determined in rat; format: ADME, organism-based; details: in vivo; summary of the method: as §1

SMILES: CCCC[C@H](NC(=O)OC(C(C)C)C(C)C)C(=O)C(=O)Nc1[nH]ncc1C(=O)OCC
IC50 (Cathepsin K [1]): 1.7 nM
Ratio [2]: 3.6

SMILES: CCCC[C@H](NC(=O)OC(C(C)C)C(C)C)C(=O)C(=O)Nc1ccnn1-c1ccncc1
IC50 (Cathepsin K [3]): 470 nM
IC50 (Cathepsin K [1]): 25 nM
Ratio [4]: > 500
Ratio [5]: 44
Ratio [2]: 5.4
Ratio (Homo sapiens): 19
Ratio [6]: > 500

SMILES: CCCC[C@H](NC(=O)OC(C(C)C)C(C)C)C(=O)C(=O)Nc1[nH]ncc1C#N
IC50 (Cathepsin K [1]): 0.91 nM
Ratio [2]: 3.6

SMILES: CCCC[C@H](NC(=O)OC(C(C)C)C(C)C)C(=O)C(=O)Nc1ccnn1CCC(C)(C)C
IC50 (Cathepsin K [3]): 1600 nM
IC50 (Cathepsin K [1]): 62 nM

SMILES: CCCC[C@H](NC(=O)OC(C(C)C)C(C)C)C(=O)C(=O)Nc1cc2ccccc2cn1
IC50 (Cathepsin K [1]): 4.8 nM

SMILES: CCCC[C@H](NC(=O)OC(C(C)C)C(C)C)C(=O)C(=O)Nc1ccnn1C1CCC1
IC50 (Cathepsin K [3]): 1100 nM
IC50 (Cathepsin K [1]): 15 nM
Ratio [4]: > 830
Ratio [5]: 290
Ratio [2]: 130
Ratio (Homo sapiens): 140
Ratio [6]: > 830

SMILES: CCCC[C@H](NC(=O)OC(C(C)C)C(C)C)C(=O)C(=O)Nc1[nH]nc2cccc(F)c12
IC50 (Cathepsin K [1]): 0.26 nM
Ratio [2]: 2.3

SMILES: CCCC[C@H](NC(=O)OC(C(C)C)C(C)C)C(=O)C(=O)Nc1ccnn1CC1CC1
IC50 (Cathepsin K [3]): 1700 nM
IC50 (Cathepsin K [1]): 27 nM
Ratio [4]: > 470
Ratio [5]: 220
Ratio [2]: 41
Ratio (Homo sapiens): 63
Ratio [6]: > 470

SMILES: CCCC[C@H](NC(=O)OC(C(C)C)C(C)C)C(=O)C(=O)Nc1[nH]ncc1Br
IC50 (Cathepsin K [1]): 0.24 nM
Ratio [2]: 4.2

SMILES: CCCC[C@H](NC(=O)OC(C(C)C)C(C)C)C(=O)C(=O)Nc1[nH]ncc1-c1ccccc1
IC50 (Cathepsin K [3]): 1.8 nM
IC50 (Cathepsin K [1]): 0.21 nM
Ratio [4]: 1700
Ratio [5]: 25
Ratio [2]: 4.1
Ratio (Homo sapiens): 9.1
Ratio [6]: 1200

Further lines, results first:

IC50 (Cathepsin K [1]): 360 nM
SMILES: CC(C)C(OC(=O)N[C@@H](C)C(=O)C(=O)NCc1cccs1)C(C)C

IC50 (Cathepsin K [1]): 24 nM
SMILES: CC(C)C[C@H](NC(=O)OC(C(C)C)C(C)C)C(=O)C(=O)NCc1cccs1

IC50 (Cathepsin K [3]): 1000 nM
IC50 (Cathepsin K [1]): 17 nM
SMILES: CCCC[C@H](NC(=O)OC(C(C)C)C(C)C)C(=O)C(=O)Nc1ccnn1C(C)C

Ratio [2]: 4.6
SMILES: CCCC[C@H](NC(=O)OC(C(C)C)C(C)C)C(=O)C(=O)Nc1cc(C)[nH]n1

IC50 (Cathepsin K [1]): 87 nM
SMILES: CCC(C)[C@H](NC(=O)OC(C(C)C)C(C)C)C(=O)C(=O)NCc1cccs1 (some centres undefined)

IC50 (Cathepsin K [1]): 47 nM
SMILES: CC(C)C(OC(=O)N[C@H](C(=O)C(=O)NCc1cccs1)C(C)C)C(C)C

IC50 (Cathepsin K [3]): 13 nM
half-life [7]: 11.7 h
Cmax [8]: 370 ng/mL
IC50 (Cathepsin K [1]): 0.77 nM
Ratio [4]: 30
Tmax [9]: 0.25 h
Ratio [5]: 40
metabolised [10]: 77%
Ratio [2]: 3
bioavailability [11]: 41%
Ratio (Homo sapiens): 21
Ratio [6]: 670
AUC [12]: 1100 ng·h/mL
Papp [13]: 48 ×10⁻⁶ cm/s
Vss (Rattus norvegicus): 15 L/kg
SMILES: CCCC[C@H](NC(=O)OC(C(C)C)C(C)C)C(=O)C(=O)Nc1cc[nH]n1

half-life [7]: 2.83 h
Cmax [8]: 690 ng/mL
IC50 (Cathepsin K [1]): 83 nM
Tmax [9]: 0.633 h
metabolised [10]: 96%
bioavailability [11]: 15%
AUC [12]: 920 ng·h/mL
SMILES: CCCC[C@H](NC(=O)OC(C(C)C)C(C)C)C(=O)C(=O)Nc1nncs1

IC50 (Cathepsin K [3]): 5.5 nM
IC50 (Cathepsin K [1]): 0.47 nM
Ratio [4]: 2100
Ratio [5]: 26
metabolised [10]: 68%
Ratio [2]: 1.7
Ratio (Homo sapiens): 14
Ratio [6]: 1100
Papp [13]: 37 ×10⁻⁶ cm/s
SMILES: CCCC[C@H](NC(=O)OC(C(C)C)C(C)C)C(=O)C(=O)Nc1[nH]ncc1C

IC50 (Cathepsin K [1]): 9.2 nM
SMILES: CCCC[C@H](NC(=O)OC(C(C)C)C(C)C)C(=O)C(=O)NCc1cccs1

IC50 (Cathepsin K [1]): 27 nM
SMILES: CC(C)C(OC(=O)N[C@@H](Cc1ccccc1)C(=O)C(=O)NCc1cccs1)C(C)C
